Results: ChEMBL document CHEMBL1275531, “Genomewide expression profiling of cryptolepine-induced toxicity in Saccharomyces cerevisiae” (Antimicrob Agents Chemother, 2008)
The source made the active and inactive calls. No cut-off for these calls is given here.

What was measured:
[1] = system: Saccharomyces cerevisiae; assay: Downregulation of ARN1 gene expression in Saccharomyces cerevisiae relative to untreated control; assay type: functional
Procedure, shortened: (§1)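 Δerg6 cells treated 15 h at 7.5 or 17 μM, with the eight microarray hybridizations pooled. A gene counted as changed when two-tailed Student t test on log-transformed ratios gave P below 0.01 for ratio equal to 1. Genes grouped by GO biological-process category.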

[2] = system: Saccharomyces cerevisiae; assay: Downregulation of ARN2 gene expression in Saccharomyces cerevisiae relative to untreated control; assay type: functional; procedure, shortened: as §1
[3] = system: Saccharomyces cerevisiae; assay: Downregulation of SIT1 gene expression in Saccharomyces cerevisiae relative to untreated control; assay type: functional; procedure, shortened: as §1
[4] = system: Saccharomyces cerevisiae; assay: Downregulation of FIT1 gene expression in Saccharomyces cerevisiae relative to untreated control; assay type: functional; procedure, shortened: as §1
[5] = system: Saccharomyces cerevisiae; assay: Downregulation of FIT2 gene expression in Saccharomyces cerevisiae relative to untreated control; assay type: functional; procedure, shortened: as §1
[6] = system: Saccharomyces cerevisiae; assay: Downregulation of FIT3 gene expression in Saccharomyces cerevisiae relative to untreated control; assay type: functional; procedure, shortened: as §1
[7] = system: Saccharomyces cerevisiae; assay: Downregulation of FRE1 gene expression in Saccharomyces cerevisiae relative to untreated control; assay type: functional; procedure, shortened: as §1
[8] = system: Saccharomyces cerevisiae; assay: Upregulation of FRE2 gene expression in Saccharomyces cerevisiae relative to untreated control; assay type: functional; procedure, shortened: as §1
[9] = system: Saccharomyces cerevisiae; assay: Downregulation of FRE5 gene expression in Saccharomyces cerevisiae relative to untreated control; assay type: functional; procedure, shortened: as §1
[10] = system: Saccharomyces cerevisiae; assay: Downregulation of FRE6 gene expression in Saccharomyces cerevisiae relative to untreated control; assay type: functional; procedure, shortened: as §1
[11] = system: Saccharomyces cerevisiae; assay: Downregulation of FET3 gene expression in Saccharomyces cerevisiae relative to untreated control; assay type: functional; procedure, shortened: as §1
[12] = system: Saccharomyces cerevisiae; assay: Upregulation of FET5 gene expression in Saccharomyces cerevisiae relative to untreated control; assay type: functional; procedure, shortened: as §1
[13] = system: Saccharomyces cerevisiae; assay: Downregulation of FTR1 gene expression in Saccharomyces cerevisiae relative to untreated control; assay type: functional; procedure, shortened: as §1
[14] = system: Saccharomyces cerevisiae; assay: Downregulation of FTH1 gene expression in Saccharomyces cerevisiae relative to untreated control; assay type: functional; procedure, shortened: as §1
[15] = system: Saccharomyces cerevisiae; assay: Downregulation of FET4 gene expression in Saccharomyces cerevisiae relative to untreated control; assay type: functional; procedure, shortened: as §1
[16] = system: Saccharomyces cerevisiae; assay: Downregulation of SMF1 gene expression in Saccharomyces cerevisiae relative to untreated control; assay type: functional; procedure, shortened: as §1
[17] = system: Saccharomyces cerevisiae; assay: Upregulation of SMF2 gene expression in Saccharomyces cerevisiae relative to untreated control; assay type: functional; procedure, shortened: as §1
[18] = system: Saccharomyces cerevisiae; assay: Downregulation of SMF3 gene expression in Saccharomyces cerevisiae relative to untreated control; assay type: functional; procedure, shortened: as §1
[19] = system: Saccharomyces cerevisiae; assay: Cytotoxicity against Saccharomyces cerevisiae JN394 harboring deltarad52 mutant gene after 4 hrs; assay type: functional, organism-based; conditions: JN394, 4 h
Procedure, shortened: (§2)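 Growth assay: strains precultured in YPD at 30°C for 15 h, shaking 250 rpm in the dark, then standardized to OD600 0.05 in the same medium. Grown in triplicate with a range of concentrations (methanol stock, diluted before use) under continuous 4 h treatment; growth read as OD600 and inhibitory concentrations taken from the plots.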

[20] = system: Saccharomyces cerevisiae; assay: Cytotoxicity against Saccharomyces cerevisiae BY4741 harboring deltaerg6 mutant gene after 4 hrs; assay type: functional, organism-based; conditions: BY4741, 4 h; procedure, shortened: as §2
[21] = system: Saccharomyces cerevisiae; assay: Cytotoxicity against Saccharomyces cerevisiae BY4741 harboring deltaerg6 mutant gene at <10 uM after 4 hrs; assay type: functional, organism-based; procedure, shortened: as §2
[22] = system: Saccharomyces cerevisiae; assay: Cytotoxicity against Saccharomyces cerevisiae; assay type: functional; procedure, shortened: as §2
[23] = system: Saccharomyces cerevisiae; assay: Downregulation of ARN2 gene expression in Saccharomyces cerevisiae at 7.5 uM after 15 hrs by microarray analysis relative to untreated control; assay type: functional
Procedure, shortened: (§3)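 BY4741Δerg6 cells exposed 15 h to 7.5 or 17 μM; total RNA, 15 μg, used for Cy3/Cy5-dUTP indirect labeling. Arrays prehybridized at 42°C for 45 min, then hybridized in 50% formamide, 5× SSC. Each dose done in duplicate, each RNA hybridized twice with dye swap; treated/untreated fluorescence ratios log-transformed.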

[24] = system: Saccharomyces cerevisiae; assay: Downregulation of ARN2 gene expression in Saccharomyces cerevisiae at 7.5 uM after 15 hrs by qRT-PCR relative to untreated control; assay type: functional
Procedure, shortened: (§4)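 qRT-PCR used aliquots of the microarray RNA (treated and untreated Δerg6, 7.5 or 17 μM, 15 h) plus two additional biological replicates. Cycling was 95°C 10 min, then 40 cycles of 95°C 15 s and 60°C 1 min, with a dissociation curve. Genomic DNA 10-fold dilution standard curves; no-template and no-enzyme controls in triplicate; relative expression by ΔΔCT.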

[25] = system: Saccharomyces cerevisiae; assay: Downregulation of FIT3 gene expression in Saccharomyces cerevisiae at 7.5 uM after 15 hrs by microarray analysis relative to untreated control; assay type: functional; procedure, shortened: as §3
[26] = system: Saccharomyces cerevisiae; assay: Downregulation of FIT3 gene expression in Saccharomyces cerevisiae at 7.5 uM after 15 hrs by qRT-PCR relative to untreated control; assay type: functional; procedure, shortened: as §4
[27] = system: Saccharomyces cerevisiae; assay: Downregulation of PHO5 gene expression in Saccharomyces cerevisiae at 7.5 uM after 15 hrs by microarray analysis relative to untreated control; assay type: functional; procedure, shortened: as §3
[28] = system: Saccharomyces cerevisiae; assay: Downregulation of PHO5 gene expression in Saccharomyces cerevisiae at 7.5 uM after 15 hrs by qRT-PCR relative to untreated control; assay type: functional; procedure, shortened: as §4
[29] = system: Saccharomyces cerevisiae; assay: Downregulation of TIS11 gene expression in Saccharomyces cerevisiae at 7.5 uM after 15 hrs by microarray analysis relative to untreated control; assay type: functional; procedure, shortened: as §3
[30] = system: Saccharomyces cerevisiae; assay: Downregulation of TIS11 gene expression in Saccharomyces cerevisiae at 7.5 uM after 15 hrs by qRT-PCR relative to untreated control; assay type: functional; procedure, shortened: as §4
[31] = system: Saccharomyces cerevisiae; assay: Upregulation of HSP26 gene expression in Saccharomyces cerevisiae at 7.5 uM after 15 hrs by microarray analysis relative to untreated control; assay type: functional; procedure, shortened: as §3
[32] = system: Saccharomyces cerevisiae; assay: Upregulation of HSP26 gene expression in Saccharomyces cerevisiae at 7.5 uM after 15 hrs by qRT-PCR relative to untreated control; assay type: functional; procedure, shortened: as §4
[33] = system: Saccharomyces cerevisiae; assay: Upregulation of TPS1 gene expression in Saccharomyces cerevisiae at 7.5 uM after 15 hrs by microarray analysis relative to untreated control; assay type: functional; procedure, shortened: as §3
[34] = system: Saccharomyces cerevisiae; assay: Upregulation of TPS1 gene expression in Saccharomyces cerevisiae at 7.5 uM after 15 hrs by qRT-PCR relative to untreated control; assay type: functional
Procedure, shortened: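 BY4741Δerg6 yeast (standardized to OD600 0.05 in YPD after 15-h 30°C preculture) grown with cryptolepine (1 mM methanol stock diluted) for 15 h; total RNA extracted, aliquots from microarray samples plus two additional biological replicates used for qRT-PCR: 95°C 10 min, 40 cycles 95°C 15 s/60°C 1 min, dissociation curve; genomic DNA standard curves; relative expression versus untreated by ΔΔCT.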

[35] = system: Saccharomyces cerevisiae; assay: Downregulation of ARN2 gene expression in Saccharomyces cerevisiae at 17 uM after 15 hrs by microarray analysis relative to untreated control; assay type: functional; procedure, shortened: as §3
[36] = system: Saccharomyces cerevisiae; assay: Downregulation of ARN2 gene expression in Saccharomyces cerevisiae at 17 uM after 15 hrs by qRT-PCR relative to untreated control; assay type: functional; procedure, shortened: as §4
[37] = system: Saccharomyces cerevisiae; assay: Downregulation of FIT3 gene expression in Saccharomyces cerevisiae at 17 uM after 15 hrs by microarray analysis relative to untreated control; assay type: functional; procedure, shortened: as §3
[38] = system: Saccharomyces cerevisiae; assay: Downregulation of FIT3 gene expression in Saccharomyces cerevisiae at 17 uM after 15 hrs by qRT-PCR relative to untreated control; assay type: functional; procedure, shortened: as §4
[39] = system: Saccharomyces cerevisiae; assay: Downregulation of PHO5 gene expression in Saccharomyces cerevisiae at 17 uM after 15 hrs by microarray analysis relative to untreated control; assay type: functional; procedure, shortened: as §3
[40] = system: Saccharomyces cerevisiae; assay: Downregulation of PHO5 gene expression in Saccharomyces cerevisiae at 17 uM after 15 hrs by qRT-PCR relative to untreated control; assay type: functional; procedure, shortened: as §4
[41] = system: Saccharomyces cerevisiae; assay: Downregulation of TIS11 gene expression in Saccharomyces cerevisiae at 17 uM after 15 hrs by microarray analysis relative to untreated control; assay type: functional; procedure, shortened: as §3
[42] = system: Saccharomyces cerevisiae; assay: Downregulation of TIS11 gene expression in Saccharomyces cerevisiae at 17 uM after 15 hrs by qRT-PCR relative to untreated control; assay type: functional; procedure, shortened: as §4
[43] = system: Saccharomyces cerevisiae; assay: Upregulation of HSP26 gene expression in Saccharomyces cerevisiae at 17 uM after 15 hrs by microarray analysis relative to untreated control; assay type: functional; procedure, shortened: as §3
[44] = system: Saccharomyces cerevisiae; assay: Upregulation of HSP26 gene expression in Saccharomyces cerevisiae at 17 uM after 15 hrs by qRT-PCR relative to untreated control; assay type: functional; procedure, shortened: as §4
[45] = system: Saccharomyces cerevisiae; assay: Upregulation of TPS1 gene expression in Saccharomyces cerevisiae at 17 uM after 15 hrs by microarray analysis relative to untreated control; assay type: functional; procedure, shortened: as §3
[46] = system: Saccharomyces cerevisiae; assay: Upregulation of TPS1 gene expression in Saccharomyces cerevisiae at 17 uM after 15 hrs by qRT-PCR relative to untreated control; assay type: functional; procedure, shortened: as §4
[47] = system: Saccharomyces cerevisiae; assay: Downregulation of siderophore transport related gene expression in Saccharomyces cerevisiae; assay type: functional, organism-based; procedure, shortened: as §1
[48] = system: Saccharomyces cerevisiae; assay: Downregulation of glucose catabolic process related gene expression in Saccharomyces cerevisiae; assay type: functional, organism-based; procedure, shortened: as §1
[49] = system: Saccharomyces cerevisiae; assay: Downregulation of acid phosphatase activity related gene expression in Saccharomyces cerevisiae; assay type: functional, organism-based; procedure, shortened: as §1
[50] = system: Saccharomyces cerevisiae; assay: Downregulation of fungal type cell wall related gene expression in Saccharomyces cerevisiae; assay type: functional, organism-based; procedure, shortened: as §1
[51] = system: Saccharomyces cerevisiae; assay: Downregulation of stress response related gene expression in Saccharomyces cerevisiae; assay type: functional, organism-based; conditions: in the assay text read “Upregulation” for “Downregulation”; procedure, shortened: as §1

C[n+]1c2ccccc2cc2[n-]c3ccccc3c21.Cl [CRYPTOLEPINE HYDROCHLORIDE]
fold change (FC) [1]: 1.07
fold change (FC) [2]: 3.01
fold change (FC) [3]: 1.57
fold change (FC) [4]: 2.13
fold change (FC) [5]: 1.94
fold change (FC) [6]: 3.46
fold change (FC) [7]: 0.78
fold change (FC) [8]: 0.13
fold change (FC) [9]: 1.01
fold change (FC) [10]: 0.08
fold change (FC) [11]: 1.11
fold change (FC) [12]: 0.8
fold change (FC) [13]: 0.49
fold change (FC) [14]: 0.53
fold change (FC) [15]: 1.79
fold change (FC) [16]: 0.35
fold change (FC) [17]: 0.09
fold change (FC) [18]: 1.24
IC50 [19]: 20.3 µM
IC50 [20]: 25 µM
Activity [21]: Active
IC20 [22]: 7.5 µM
IC40 [22]: 17 µM
fold change (FC) [23]: 2.18
fold change (FC) [24]: 4.06
fold change (FC) [25]: 3.3
fold change (FC) [26]: 5.57
fold change (FC) [27]: 1.88
fold change (FC) [28]: 1.73
fold change (FC) [29]: 2.35
fold change (FC) [30]: 3.3
fold change (FC) [31]: 2.09
fold change (FC) [32]: 2.49
fold change (FC) [33]: 1.24
fold change (FC) [34]: 0.96
fold change (FC) [35]: 3.32
fold change (FC) [36]: 4.9
fold change (FC) [37]: 2.36
fold change (FC) [38]: 2.01
fold change (FC) [39]: 2.05
fold change (FC) [40]: 2.27
fold change (FC) [41]: 2.31
fold change (FC) [42]: 3.46
fold change (FC) [43]: 3.54
fold change (FC) [44]: 3.51
fold change (FC) [45]: 1.01
fold change (FC) [46]: 1.03
Activity [47]: Active
Activity [48]: Active
Activity [49]: Active
Activity [50]: Active
Activity [51]: Active
